# CHO parental Ca = counter-screen for OX1R antagonists: effect in parental CHO cells; parental CHO-K1, ATP-induced calcium, Fluo-8 fluorescence; inhibition, % at 5.6 µM; hit rate 0.63% among 330,000; AID 463079;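 active = inhibition above that plate's mean sample inhibition plus 3 SD, cut at about 26% in these data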;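 also: 0% = ATP-challenged DMSO wells and 100% = DMSO wells without ATP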
#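 Measured by: calcium-sensitive Fluo-8 fluorescence / Test system: CHO parental line / Controls: ATP-challenged DMSO wells low, unchallenged DMSO wells high / Measure: % inhibition / Compound: single nominal dose of 5.6 µM per compound / Replicates: single well per compound, no replicates / Reagent: ATP as calcium-mobilizing challenge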
# OX1R antag-1 = antagonists of human orexin 1 receptor. O43613. inhibition, % at 5 µM. CHO/OX1R cells, Fluo-8 calcium fluorescence, orexin A. hit rate 0.43% among 330,000;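 active = inhibition above its plate's threshold, mean inhibition of all tested compounds on the plate plus 3 SD, cut at about 37% in these data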;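 also: 0% = orexin A challenge wells and 100% = SB-334867-A antagonist wells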
# GPR7 antagonist = human neuropeptides B/W receptor 1 antagonism. hit rate 1.1% among 290,000. AID 1861. GPR7-expressing cells, fluorescence antagonist assay. inhibition, % at 4.4 µM. P48145; in the data active = inhibition above about 16%, passing the limit was not always enough;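 also: cells stimulated with the agonist NPW; 0% = agonist with vehicle and 100% = vehicle without agonist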
# Target sequence (P48145 whole entry, looked up): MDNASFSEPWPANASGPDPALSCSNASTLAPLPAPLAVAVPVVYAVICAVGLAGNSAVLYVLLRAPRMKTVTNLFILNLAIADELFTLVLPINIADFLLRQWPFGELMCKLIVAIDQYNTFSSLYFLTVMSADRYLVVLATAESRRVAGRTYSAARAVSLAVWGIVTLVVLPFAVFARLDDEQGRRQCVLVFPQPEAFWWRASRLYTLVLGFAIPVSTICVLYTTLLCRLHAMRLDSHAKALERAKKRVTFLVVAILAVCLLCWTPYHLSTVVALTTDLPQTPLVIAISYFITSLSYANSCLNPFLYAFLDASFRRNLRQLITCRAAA
# PGE2 EP2 inh = blocks the human prostaglandin E2 receptor EP2; P43116; C6 glioma cells expressing human EP2, cAMP TR-FRET; cells stimulated with saturating PGE2; inhibition, % at 25 µM; hit rate 0.52% among 260,000; AID 1422;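 active = percent inhibition above 40 after rounding to a whole number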;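 also: rat C6 glioma host cells with rolipram phosphodiesterase inhibitor present; the protocol text gives 20 µM as final concentration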
# EP2 modulator = modulators of human EP2 prostaglandin E2 receptor; EP2-expressing cells, cAMP HTRF FRET, PGE2 co-stimulation; induction, % at 25 µM; hit rate 0.83% among 260,000; AID 940;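 active = compounds whose cAMP rise, as percent of the full-agonist control response, exceeds 60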;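 also: rat C6 glioma line stably carrying human EP2 under a CMV promoter; the protocol text gives 20 µM as final concentration; 100% = response of wells given 1 µM PGE2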
# OX1R antag-2 = blocks the human orexin 1 receptor; O43613; OX1R-expressing cells, FRET antagonist read-out; inhibition, % at 6.6 µM; hit rate 1.8% among 330,000; in the data active = inhibition mostly above about 38%, no sharp cut-off; inactive = mostly below about 40%;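 also: 0% = agonist challenge alone and 100% = reference antagonist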
# OX1R HTRF confirm = OX1R (human) antagonism, HTRF confirmed. shares compounds with OX1R antag-2. OX1R-expressing cells, HTRF antagonist assay. inhibition, % at 6.6 µM. hit rate 49% among 1,800. AID 492964; in the data active = inhibition above about 55%;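 also: CHO cells expressing OX1R stimulated with orexin A at about EC80; 0% = agonist challenge alone and 100% = reference antagonist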
# CHO-K1 HTRF cnt = counter-screen: parental CHO-K1 HTRF response; shares compounds with OX1R antag-2; parental CHO-K1 cells, HTRF counterscreen; inhibition, % at 6.6 µM; hit rate 48% among 1,800; in the data active = inhibition above about 17%;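 also: 0% = agonist challenge with vehicle and 100% = vehicle alone without agonist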
# Active calls of the source: *; . = not tested or not shown. The list is not random: actives were taken first. Their share in the collection is about 3.7%.
SMILES,CHO parental Ca,OX1R antag-1,GPR7 antagonist,PGE2 EP2 inh,EP2 modulator,OX1R antag-2,OX1R HTRF confirm,CHO-K1 HTRF cnt
Cn1c(=O)c2nc3ccccc3nc2n(C)c1=O,7,13,1,9,7,160*,92*,95*
COc1ccccc1-n1c(-c2ccccc2)c[nH]c1=S,.,.,-4,3,-19,.,.,.
COC(=O)c1[nH]c2ccc(F)cc2c1NC(=O)CCN1CCN(Cc2ccc3c(c2)OCO3)CC1,.,.,-4,9,.,.,.,.
CN(C(=O)CSc1nc2ccc([N+](=O)[O-])cc2s1)C1CCS(=O)(=O)C1 (stereo unspecified),-8,-5,-12,1,4,83*,70*,40*
CC(NS(=O)(=O)c1ccc([N+](=O)[O-])cc1)C(=O)NN (stereo unspecified),-6,-14,-7,8,18,85*,28,48*
CNC(=S)N/N=C/c1c(C(=O)OC)cnn1-c1ccc(F)cc1F,-1,7,-19,5,-6,0,.,.
CN(CC(=O)NCCN1CCCCCC1)S(=O)(=O)c1cccc2nsnc12,-20,-19,-5,4,27,80*,34,42*
Cn1c2ccccc2c(=O)c2cc(C#Cc3ccccn3)ccc21,-10,29,5,.,.,90*,94*,11
Cc1ccnc(N2C(=O)c3cccc4c([N+](=O)[O-])ccc(c34)C2=O)c1,9,12,13,15,2,107*,48,73*
CCC(C)NC(=O)C(Cc1ccccc1)NS(=O)(=O)c1cccc2nsnc12 (stereo unspecified),-18,2,0,0,32,153*,55*,-4
Cc1ccc(OCC(=O)Nc2sc3c(c2C#N)CC(C)(C)NC3(C)C)cc1,-12,-19,1,10,-72,17,.,.
CC(=O)Nc1ccc(NC(=O)C(C)OC(=O)CCCOc2ccc(Cl)c(C)c2)cc1 (stereo unspecified),-6,20,-19,.,.,85*,78*,6
Fc1ccc(-c2cc3nc(-c4ccccc4)cc(N4CCOCC4)n3n2)cc1,-13,-27,-9,9,31,7,.,.
Cc1nnc(SCC(=O)Nc2ccc(N(C)C)cc2)n(N)c1=O,-12,-8,-5,4,31,17,.,.
CC(C)c1nnc(NC(=O)c2c(O)c3cccc4c3n(c2=O)CC4)s1,.,.,.,10,-13,.,.,.
O=C(Cn1c(-c2cccs2)cc2cccnc21)NC1CCCC1,.,.,.,7,-3,.,.,.
O=C(CN1C(=O)c2cccc3cccc(c23)C1=O)N1CCOCC1,-8,-17,-5,9,13,104*,47,87*
Cc1ccc(NC(=O)COc2ccccc2)cc1S(=O)(=O)N1CCCCCC1,-9,-28,.,.,.,98*,20,5
CN1CCN(c2ccncc2S(=O)(=O)N2CCCCC2)CC1,-4,6,-5,.,.,5,.,.
O=C(Nc1ccc2nc(-c3ccc(Br)o3)[nH]c2c1)c1cccs1,-27,-23,12,13,-15,83*,42,3
CCc1ccc(NC(=O)c2cnn(-c3ccccc3)c2C)cc1,-3,-17,-9,0,-38,24,.,.
Cc1ccc(S(=O)(=O)NCc2ccccn2)c(C)c1C,-10,-1,-4,.,.,20,.,.
CSc1ccccc1OCc1cc(C(=O)N2CCNC(=O)C2)no1,-7,-5,-5,.,.,16,.,.
Cc1ccc(C(=O)COC(=O)COc2ccccc2[N+](=O)[O-])s1,-16,-18,.,.,.,13,.,.
COC(=O)CCCNc1ncccc1[N+](=O)[O-],-7,-11,9,7,10,97*,39,39*
SMILES,CHO parental Ca,OX1R antag-1,GPR7 antagonist,PGE2 EP2 inh,EP2 modulator,OX1R antag-2,OX1R HTRF confirm,CHO-K1 HTRF cnt
Cc1c(-n2c(SCC(=O)NC(C)C(C)C)nc3ccccc3c2=O)c(=O)n(-c2ccccc2)n1C (stereo unspecified),-16,-24,2,6,-30,35,.,.
CN(C)CCNC(=O)c1c(CSc2ccccc2)noc1C(=O)NCc1ccccc1,-18,-22,.,7,2,22,.,.
COc1ccccc1N1CCN(C(=O)c2nn(C)c3c2CS(=O)(=O)c2ccccc2-3)CC1,-9,-12,-2,.,.,10,.,.
CCCn1c(SCc2ccccn2)nc2c1c(=O)n(C)c(=O)n2C,-13,-14,-8,-5,10,12,.,.
COc1cc(-c2noc(CCC(N)=O)n2)cc(OC)c1OC,.,.,-10,7,3,.,.,.
COc1ccc(N2CCN(C(=O)CCS(=O)(=O)c3cccc4nsnc34)CC2)cc1,-12,-16,-2,3,9,90*,37,48*
O=C1C=C(Nc2ccc(O)cc2)C(=O)c2ccccc21,-9,-14,2,4,-30,79*,32,25*
Cc1ccc(NC(=O)CCN2C(=O)c3ccccc3C2=O)c(C)c1,-7,-14,-13,.,.,0,.,.
COc1ccc(OC)c(NC(=O)CN2C(=O)NC3(CCCc4ccccc43)C2=O)c1 (stereo unspecified),-5,-15,.,.,.,6,.,.
Cc1ccc(C(=O)Oc2cccc(NC(=O)c3cccs3)c2)cc1S(=O)(=O)N1CCOCC1,16,21,-3,16,-24,79*,32,10
OC(C#CCCN1CCCCC1)(c1ccccc1)C1CCCCC1 (stereo unspecified),-5,-13,12,5,-41,4,.,.
CCC1(C)N=c2c(c(=O)n(C)c(=O)n2C)=NO1 (stereo unspecified),-5,4,9,10,8,123*,21,26*
O=[N+]([O-])c1ccc(N2CCCCC2)s1,-13,-4,-6,5,9,101*,39,70*
O=CN[C@@H](Cc1cnc[nH]1)C(=O)O,.,.,.,9,-2,.,.,.
CC(=O)Nc1ccc2c3c(cccc13)C(=O)N(c1ccccc1)C2=O,1,-13,-12,8,-18,110*,41,63*
CN(c1ccc(O)cc1)c1nc(O)c(C2=c3ccccc3=NC2=O)s1,-17,10,.,.,.,79*,45,13
CC1CCCCC1NC(=O)CN(C)S(=O)(=O)c1cccc2nsnc12 (stereo unspecified),-4,-20,6,14,26,84*,29,24*
Cn1c2ccccc2c(=O)c2ccc(C#Cc3ccccn3)cc21,-15,-34,3,.,.,34,.,.
CC(C)C(NS(=O)(=O)c1ccccc1)C(=O)NC1CCCC1 (stereo unspecified),-7,-3,-17,.,.,13,.,.

# Screening results as filed in PubChem.
